Assay results published in article PMC8113979 (Inorganic chemistry, 2017).
Like-named read-outs stand apart in the source and are kept apart here.

What was measured:
[1] = system: MRC-5 (human lung fibroblast) cells; test: MTT cytotoxicity assay in MRC-5 cells; assay type: cell-based; details: read-out: IC50 MRC-5 Normoxia, MRC-5 normal lung fibroblasts
[2] = system: A549 (human lung cancer) cells; test: MTT cytotoxicity assay in A549 cells; assay type: cell-based
[3] = N-methylimidazole challenge; assay type: physicochemical; details: 1 mM complex, 5 mM N-methylimidazole, pH 7.4 PBS, 37 °C, 24 h
Procedure, shortened: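 Complex at 1 mM final in pH 7.4 PBS with 5 mM N-methylimidazole as competing ligand. Analysed by RP-HPLC right after mixing, then again after 24 h at 37 °C. C18 column (250 × 4.6 mm, 5 μm), 1 mL/min, UV at 220 and 260 nm. Gradient: 10% MeOH/water with 0.1% TFA for 5 min, then linear to 100% MeOH (0.1% TFA) over 20 min. Starting, mono- and disubstituted species quantified from peak areas.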

[4] = Cyclic voltammetry in anhydrous DMF; assay type: physicochemical; details: vs SCE, glassy carbon, 0.10 M TBAP, 100 mV/s, 25 °C; for Epc, Co(III/II): irreversible peak potential
[5] = value reported for the hypoxia-imaging agent; cited from earlier work
hypoxic cells = details: uptake, hypoxia vs normoxia; cited from earlier work
HeLa and A549 cell lines = assay type: cell-based, human
A549 cells = test: Cellular uptake of cobalt by GFAAS, normalised to protein; assay type: cell-based, human; details: A549, 100 μM complex, 24 h
[6] = observed in other studies; cited from earlier work
[7] = system: HeLa (human cervical cancer) cells; test: MTT cytotoxicity assay in HeLa cells; assay type: cell-based; details: for IC50: Homo sapiens, HeLa
[8] = read-out: IC50 Without TM, A549, without tetrathiomolybdate

| SMILES | IC50 [1] [µM] | % Disubstituted [3] [%] | % Intact [3] [%] | % Monosubstituted [3] [%] | E1/2,Co(II/I) [4] | Epc, Co(III/II) [4] | also measured |
| --- | --- | --- | --- | --- | --- | --- | --- |
| NC(=S)N/N=C/C=N/NC(N)=S [GTS, glyoxal bis(thiosemicarbazone)] | > 20 |  |  |  |  |  | IC50 [2, 8]: 0.02 ± 0.01 µM |
| CC(=NN=C(N)[S-])C(C)=NN=C(N)[S-].NCc1ccccc1.NCc1ccccc1.O=[N+]([O-])[O-].[Co+3] [[Co(ATS)(BnA)2]^+] |  | 93 | 0 | 7 | −1.18 V | −0.83 V |  |
| CC(=NN=C(N)[S-])C(C)=NN=C(N)[S-].N.N.O=[N+]([O-])[O-].[Co+3] [[Co(ATS)(NH3)2]^+] |  | 35 | 38 | 27 | −1.18 V | −1.10 V |  |
| CC(=NN=C(N)[S-])C(C)=NN=C(N)[S-].O=[N+]([O-])[O-].[Co+3].c1c[nH]cn1.c1c[nH]cn1 [[Co(ATS)(Im)2]^+] |  | 46 | 11 | 43 | −1.19 V | −0.86 V |  |
| CN=C([S-])N/N=C(C)/C(C)=N/NC([S-])=NC.[Cu+2] [[Cu(ATSM)]] |  |  |  |  |  |  | reduction potential [5]: −0.59 V; hypoxia selectivity (hypoxic cells): 5 × |
| CC(C=NN=C(N)[S-])=NN=C(N)[S-].NCc1ccccc1.NCc1ccccc1.O=[N+]([O-])[O-].[Co+3] [[Co(PTS)(BnA)2]^+] |  | 93 | 1 | 6 | –1.14 V | –0.84 V |  |
| N.N.[Cl][Pt][Cl] [Cisplatin, cisplatin] | 3.5 ± 1.2 |  |  |  |  |  | difference in activity under hypoxic versus normoxic conditions (HeLa and A549 cell lines): no difference |
| CC(C=NN=C(N)[S-])=NN=C(N)[S-].O=[N+]([O-])[O-].[Co+3].c1c[nH]cn1.c1c[nH]cn1 [[Co(PTS)(Im)2]^+] |  | 54 | 7 | 39 | –1.12 V | –0.84 V |  |
| [SH-].[SH-].[S]=[Mo]=[S] [TM, tetrathiomolybdate] |  |  |  |  |  |  | effect on cell viability ([2]; A549, 5 μM concentration): a TM does not affect the cell viability at 5 μM concentration. |
| O=[N+]([O-])[O-].O=[N+]([O-])[O-].[Co+2] [Co(NO3)2, reference compound] | > 500 |  |  |  |  |  | Hypoxia/Normoxia Ratio of uptake (A549 cells): 0.88 ± 0.09; Co/Protein (Hypoxia) (A549 cells): 33 ± 3 pg/µg; Co/Protein (Normoxia) (A549 cells): 37 ± 2 pg/µg |
| Nc1n[n+]([O-])c2ccccc2[n+]1[O-] [Tirapazamine] |  |  |  |  |  |  | typical hypoxia selectivity index [6]: 10; IC50 ([2]; Homo sapiens, A549, read-out: IC50 A549 Hypoxia): 11 ± 6.5 µM; IC50 ([2]; Homo sapiens, A549, read-out: IC50 A549 Normoxia): 60 ± 5.4 µM; hypoxia selectivity index ([7]; HeLa cells, in our lab): 3.3; IC50 ([7]; read-out: IC50 HeLa Hypoxia): 13 ± 4.2 µM; IC50 ([7]; read-out: IC50 HeLa Normoxia): 44 ± 19 µM |
| NC([S-])=NN=CC=NN=C(N)[S-].O=[N+]([O-])[O-].[Co+3].c1c[nH]cn1.c1c[nH]cn1 [[Co(GTS)(Im)2]^+] | > 250 | 58 | 6 |  | –1.00 V | –0.72 V | Hypoxia/Normoxia Ratio of uptake (A549 cells): 1.40 ± 0.09; Co/Protein (Hypoxia) (A549 cells): 20 ± 1 pg/µg; Co/Protein (Normoxia) (A549 cells): 15 ± 1 pg/µg; IC50 [2, 8]: 2.6 ± 0.4 µM |
| CC(C=NN=C(N)[S-])=NN=C(N)[S-].N.N.O=[N+]([O-])[O-].[Co+3] [[Co(PTS)(NH3)2]^+] |  | 22 | 56 | 22 | –1.11 V | –0.92 V |  |
